We go through three compounds from PMC4033650 (ACS Chemical Biology, 2014).

Series [1] is described as follows: Tolerability after bolus dose in rats. It counts as in vivo, rat. The settings on record: intravenous bolus, 0.75 mg/kg.
The next series concerns purified LPS. Put plainly: Dansyl-polymyxin LPS displacement binding assay. In a few lines: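 LPS was purified from bacteria, and its molar concentration was set by the purpald Kdo assay. Test compound binding to LPS was read as displacement of a synthetic dansyl-polymyxin probe, using the group's published protocol.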
The test system of series [2] is polymyxin-resistant clinical isolates of P. aeruginosa, A. baumannii, and K. pneumoniae. Put plainly: MIC screen against polymyxin-resistant Gram-negative clinical isolates. In kind it is cell-based. The conditions noted are these: for MICs: polymyxin-resistant clinical isolates of P. aeruginosa, A. baumannii, K. pneumoniae. In a few lines:
(§1)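 Broth microdilution in cation-adjusted Mueller–Hinton broth. […] Plates were incubated 18–20 h at 37 °C. MIC was taken as the lowest concentration inhibiting visible growth.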

Series [3] deals with panel of ATCC and clinical isolates. Description: MIC in the presence of Mg2+. It counts as cell-based. The settings on record: addition of 16 mM of Mg2+; data not shown. In a few lines:
as §1

Series [4] in a line: Tolerability after bolus dose in mice. The conditions noted are these: subcutaneous bolus, 40 mg/kg. In kind it is in vivo, mouse.
Series [5] relates to polymyxin-resistant clinical isolate of P. aeruginosa. Description: Neutropenic mouse lung infection model. The settings on record: 24 h after single-dose treatment (40 mg/kg); inoculum 5.42 ± 0.54 log CFU/lung. In kind it is in vivo. In a few lines: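 The model used neutropenic mice with lung infection, following the group's earlier protocol. One polymyxin-susceptible and one polymyxin-resistant P. aeruginosa strain were used. Lung bacterial burden was counted at 0 and 24 h after treatment.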

Series [6] in a line: Pharmacokinetics after single-dose intravenous administration in rats. The conditions noted are these: rat, in vivo.
A short description of series [7]: Nephrotoxicity in mice, kidney histopathology. The settings on record: subcutaneous, accumulated dose 105 mg/kg. It counts as in vivo, mouse. In a few lines:
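Mice (three groups, n = 3) received subcutaneous injections over 3–4 days to an accumulated 105 mg/kg of test compound or polymyxin B sulfate, with a saline control. Kidneys were formalin-fixed (10%) and sectioned through cortex, medulla and papilla, then stained and graded: grade 1 (mild tubular damage) = 1, grade 2 (severe, necrosis) = 4, grade 3 (cortical necrosis/infarction) = 10.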

Another series has as its system human red blood cells. Description: Hemolysis of human red blood cells. The settings on record: concentrations up to 32 mg/L. In kind it is cell-based.
Series [8] is described as follows: Plasma protein binding by equilibrium dialysis. The conditions noted are these: pooled healthy human plasma. It counts as in vitro ADME. For orientation: In equilibrium dialysis only unbound substance equilibrates across the membrane.
The test system of series [9] is polymyxin-resistant clinical P. aeruginosa isolate. Description: MIC by broth microdilution, polymyxin-resistant P. aeruginosa isolate. In kind it is cell-based, Pseudomonas aeruginosa. In a few lines: (§2)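 Broth microdilution was run in cation-adjusted Mueller–Hinton broth in polypropylene plates. The inoculum was about 10^6 cfu/mL, mixed 1:1 with broth containing test compound (0 to 128 mg/L). Plates were incubated 18–20 h at 37 °C. MIC was the lowest concentration with no visible growth.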

Series [10] has the same test system. Put plainly: Static time-kill, polymyxin-resistant P. aeruginosa isolate. It counts as cell-based, Pseudomonas aeruginosa. The conditions noted are these: 32 mg/L.
The test system of series [11] is polymyxin-susceptible P. aeruginosa ATCC 27853. Description: MIC by broth microdilution, P. aeruginosa ATCC 27853. In kind it is cell-based, Pseudomonas aeruginosa. In a few lines: as §2
A general note: Dilution methods test growth across graded concentrations, often in twofold steps.

The conditions of series [12]: rats ref 23; cited from earlier work.

Like-named read-outs stand apart in the source and are kept apart here. Positions of bridges follow the written chain, without caps; N, C: chain ends. Non-standard residues stand in square brackets, D forms with d. Residues, ends and D or L forms follow the SMILES beside them. *: point of attachment. Gly(octyl) = CCCCCCCC[C@H](N)C(=O)O; Octanoyl = CCCCCCCC(=O)*; Dab = NCC[C@H](N)C(=O)O Bounds are passed on as bounds.

What is called Vd is the apparent volume that relates the amount in the body to the concentration in plasma or blood. The low end stands for confinement near the circulation, the high end for extensive tissue distribution. One may read the clearance as the volume of plasma or blood freed of the substance per unit of time. Low readings indicate a low capacity for elimination, high ones a high capacity for elimination. As a reminder, the half-life is how long it takes for the measured level to halve. As usually defined, the MIC is the lowest concentration that inhibits growth of the organism. A high value points to a need for much substance.

With `CCCCCCCC[C@@H]1NC(=O)[C@@H](Cc2ccccc2)NC(=O)[C@H](CCN)NC(=O)[C@@H](NC(=O)[C@H](CCN)NC(=O)[C@@H](NC(=O)[C@H](CCN)NC(=O)CCCCCCC)[C@@H](C)O)CCNC(=O)[C@H]([C@@H](C)O)NC(=O)[C@H](CCN)NC(=O)[C@H](CCN)NC1=O` [FADDI-002] (Octanoyl-[Dab]T[Dab][Dab][Dab][dF][Gly(octyl)][Dab][Dab]T; lactam 4-C), the adverse effects result in [1] is listed as “no adverse effects were observed”. For the same compound, the “higher LPS binding affinity compared to PMB and colistin” value in the series with purified LPS is given as “up to 27.1 fold”. Also, the antimicrobial activity entry in series [2] (panel of polymyxin-resistant Gram-negative clinical isolates) is listed as “potent antimicrobial activity”. Moreover, in series [3], the “increase in MICs on addition of Mg2+” value is on record as at most 2 fold. The adverse effects result in series [4] is listed as “no adverse effects were observed”. For the same compound, the “bacterial burden in the lungs” value in [5] is 4.75 ± 0.80 log CFU/lung. In series [6], this compound returned a Vd of 0.195 to 0.313 L/kg, a clearance of 0.66 to 1.3 mL/min/kg and a half-life of 2.77 to 3.4 h.

As for Polymyxin B [PMB], in [7], the “histological grade of kidney lesions” value was “grade 1”. For the same compound, in the series with human red blood cells, the “hemolysis of human red blood cells” value is on record as “no detectable hemolysis”. The MICs in series [2] was over 128 mg/L. The “plasma protein binding (bound)” value in [8] is about 51%. The “increase in MICs on addition of Mg2+” value in series [3] is reported as 16 fold.

In the case of colistin, in series [9], the MIC is over 128 µg/mL. Besides, in the series on human red blood cells, the “hemolysis of human red blood cells” value is reported as “no detectable hemolysis”. Also, in series [10], the “bacterial killing in time-kill” value was “no killing was observed”. This compound gave an MICs in series [2] of over 128 mg/L. Also, the MIC in series [11] came to 1 µg/mL. Also, in [12], the half-life was 1.24 h, the total clearance is given as 5.2 mL/min/kg and the volume of distribution was 0.496 L/kg. In addition, the “bacterial burden in the lungs” value in series [5] is recorded as 6.71 ± 0.46 log CFU/lung.
